Assay results: ChEMBL document CHEMBL1157142, “Alkyl deoxy-arabino-hexopyranosides: synthesis, surface properties, and biological activities” (Bioorg Med Chem, 2008)
≈ marks a conversion by molar mass, not a printed value. Calls of active or inactive are those of the source. No cut-off for these calls is given here.

Tests used:
[1] = test system: Escherichia coli; assay: Antimicrobial activity against Escherichia coli ATCC 8739 assessed as diameter of the inhibition zone after 24 hrs by paper disk agar diffusion method; type: functional
Outline: (§1)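 Overnight cultures were spread on agar: tryptone soy agar for Listeria, azide dextrose agar for Enterococcus, and nutrient agar for the other bacteria. 6.4 mm paper disks each received 300 µg of substance in 15 µL DMSO. Plates were incubated at 37 °C for 24 h and the inhibition-zone diameter measured. Chloramphenicol served as control. At least three replicates were run.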

[2] = test system: Staphylococcus aureus; assay: Antimicrobial activity against Staphylococcus aureus ATCC 25923 assessed as diameter of the inhibition zone after 24 hrs by paper disk agar diffusion method; type: functional; outline: as §1
[3] = test system: Bacillus subtilis; assay: Antimicrobial activity against Bacillus subtilis ATCC 6633 assessed as diameter of the inhibition zone after 24 hrs by paper disk agar diffusion method; type: functional; outline: as §1
[4] = test system: Staphylococcus aureus; assay: Antimicrobial activity against Staphylococcus aureus ATCC 25923 after 16 to 20 hrs by broth dilution method; type: functional; details: for MIC: Staphylococcus aureus, ATCC 25923
Outline: (§2)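 Dilution method used overnight cultures and serial compound dilutions from 500 down to 1.95 µg/mL, with chloramphenicol from 50 to 0.195 µg/mL. Incubation was at 35 °C for 16–20 h, and MIC and MLC were determined. At least three replicates were run. Only compounds giving disk inhibition diameters of 11 mm or more were tested.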

[5] = test system: Bacillus cereus; assay: Antimicrobial activity against Bacillus cereus ATCC 11778 assessed as diameter of the inhibition zone after 24 hrs by paper disk agar diffusion method; type: functional; outline: as §1
[6] = test system: Bacillus cereus; assay: Antimicrobial activity against Bacillus cereus ATCC 11778 after 16 to 20 hrs by broth dilution method; type: functional; details: for MIC: Bacillus cereus, ATCC 11778; outline: as §2
[7] = test system: Enterococcus faecalis; assay: Antimicrobial activity against Enterococcus faecalis ATCC 29212 assessed as diameter of the inhibition zone after 24 hrs by paper disk agar diffusion method; type: functional; outline: as §1
[8] = test system: Pyricularia oryzae; assay: Antimicrobial activity against Pyricularia oryzae DSMZ 62938 assessed as diameter of the inhibition zone after 48 hrs by paper disk agar diffusion method; type: functional
Outline: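 Overnight culture spread on potato dextrose agar; 6.4 mm paper disks loaded with compound dissolved in DMSO. […] served as the reference control. Plates incubated at 25 °C for 48 h, then the diameter of the inhibition zone was measured in mm. At least three replicates.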

[9] = test system: Aspergillus niger; assay: Antimicrobial activity against Aspergillus niger ATCC 16404 assessed as diameter of the inhibition zone after 48 hrs by paper disk agar diffusion method; type: functional
Outline: (§3)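 Fungal disk diffusion: overnight cultures were spread on potato dextrose agar. 6.4 mm paper disks each carried 300 µg of substance in 15 µL DMSO. Plates were incubated at 25 °C for 48 h and the inhibition-zone diameter read. Actidione was the control for A. niger and chloramphenicol for C. albicans. At least three replicates were run.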

[10] = test system: Pseudomonas aeruginosa; assay: Antimicrobial activity against Pseudomonas aeruginosa ATCC 27853 assessed as diameter of the inhibition zone after 24 hrs by paper disk agar diffusion method; type: functional; outline: as §1
[11] = test system: Listeria monocytogenes; assay: Antimicrobial activity against Listeria monocytogenes ATCC 7644 assessed as diameter of the inhibition zone after 24 hrs by paper disk agar diffusion method; type: functional; outline: as §1
[12] = test system: Salmonella enteritidis; assay: Antimicrobial activity against Salmonella enteritidis ATCC 13076 assessed as diameter of the inhibition zone after 24 hrs by paper disk agar diffusion method; type: functional, Salmonella enterica subsp. enterica serovar Enteritidis; outline: as §1
[13] = test system: Bacillus subtilis; assay: Antimicrobial activity against Bacillus subtilis ATCC 6633 after 16 to 20 hrs by broth dilution method; type: functional; details: for MIC: Bacillus subtilis, ATCC 6633; outline: as §2
[14] = test system: Candida albicans; assay: Antimicrobial activity against Candida albicans ATCC 10231 assessed as diameter of the inhibition zone after 48 hrs by paper disk agar diffusion method; type: functional; outline: as §3
[15] = test system: Listeria monocytogenes; assay: Antimicrobial activity against Listeria monocytogenes ATCC 7644 after 16 to 20 hrs by broth dilution method; type: functional; details: for MIC: Listeria monocytogenes, ATCC 7644; outline: as §2
[16] = test system: Bacillus cereus; assay: Antimicrobial activity against Bacillus cereus ATCC 11778 after 1 year; type: functional, organism-based
[17] = test system: Enterococcus faecalis; assay: Antimicrobial activity against Enterococcus faecalis ATCC 29212 after 16 to 20 hrs by broth dilution method; type: functional; details: for MIC: Enterococcus faecalis, ATCC 29212; outline: as §2
[18] = Cytotoxicity against human peripheral blood lymphocytes assessed as mitotic index at 100 ug/mL; details: pbl
Outline: (§4)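 Heparinized whole blood from healthy donors was cultured in Ham's F-10 with 15% fetal calf serum, phytohemagglutinin, L-glutamine, streptomycin and penicillin. Compounds at 10 or 100 µg/mL were added after 24 h and culture continued to 48 h. Colcemid (0.5 µg/mL final) was present for the last 3 h. Mitotic index was scored on metaphase spreads at 500×. 2% H2O2 was the positive control.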

[19] = Cytotoxicity against human peripheral blood lymphocytes assessed as mitotic index at 10 ug/mL; details: pbl; outline: as §4

SMILES	inhibition zone (IZ) [1] [mm]	inhibition zone (IZ) [2] [mm]	inhibition zone (IZ) [3] [mm]	MIC [4] [mg/L]	inhibition zone (IZ) [5] [mm]	MLC [6] [mg/L]	MIC [6] [mg/L]	inhibition zone (IZ) [7] [mm]	inhibition zone (IZ) [8] [mm]	inhibition zone (IZ) [9] [mm]	inhibition zone (IZ) [10] [mm]	inhibition zone (IZ) [11] [mm]	inhibition zone (IZ) [12] [mm]	MLC [13] [mg/L]	MIC [13] [mg/L]	inhibition zone (IZ) [14] [mm]	MLC [15] [mg/L]	MIC [15] [mg/L]	MLC [17] [mg/L]	MIC [17] [mg/L]	also measured
CCCCCCCCO[C@H]1C[C@H](O)[C@@H](O)[C@H](C)O1	8	11	12	500 (≈ 1920 µM)	12	500 (≈ 1920 µM)	250 (≈ 960 µM)	10	13	<6.4	8	10	<6.4	>500	250 (≈ 960 µM)	10					MLC [4]: 500 mg/L (≈ 1920 µM)
CCCCCCCCCCCCO[C@@H]1C[C@H](O)[C@@H](O)[C@H](C)O1	<6.4	<6.4	<6.4		<6.4			<6.4	<6.4	<6.4	<6.4	<6.4	<6.4			<6.4					
CCCCCCCCCCCCO[C@H]1C[C@H](O)[C@@H](O)[C@H](C)O1	<6.4	9	25		27	7.8 (≈ 24.6 µM)	7.8 (≈ 24.6 µM)	13	<6.4	<6.4	<6.4	12	<6.4	15.6 (≈ 49.3 µM)	7.8 (≈ 24.6 µM)	<6.4	62.5 (≈ 197 µM)	31.3 (≈ 98.9 µM)	>250	15.6 (≈ 49.3 µM)	Activity [16]: Active
CCCCCCCCCCCCO[C@H]1C[C@@H](O)[C@H](O)[C@@H](CO)O1	<6.4	<6.4	10	> 500	10		> 500	17	<6.4	<6.4	<6.4	<6.4	<6.4		> 500	10	>500	250 (≈ 752 µM)	>500	31.3 (≈ 94.1 µM)	Activity [18]: 6.75; Activity [19]: 13.5
O=C(N[C@H](CO)[C@H](O)c1ccc([N+](=O)[O-])cc1)C(Cl)Cl [CHLORAMPHENICOL]				6.3 (≈ 19.5 µM)		12.5 (≈ 38.7 µM)	6.3 (≈ 19.5 µM)							>50	3.1 (≈ 9.59 µM)		>50	6.3 (≈ 19.5 µM)	>50	6.3 (≈ 19.5 µM)	MLC [4]: >50 mg/L
CCCCCCCCO[C@@H]1C[C@H](O)[C@@H](O)[C@H](C)O1	9	12	10	> 500	12		> 500	9	<6.4	<6.4	9	10	<6.4		> 500	11		> 500			
CCCCCCCCO[C@@H]1C[C@@H](O)[C@H](O)[C@@H](CO)O1	<6.4	<6.4	<6.4		<6.4			<6.4	<6.4	<6.4	<6.4	<6.4	<6.4			<6.4					Activity [18]: 3; Activity [19]: 10.75
CCCCCCCCCCCCO[C@@H]1C[C@@H](O)[C@H](O)[C@@H](CO)O1	<6.4	<6.4	9		<6.4			<6.4	<6.4	<6.4	<6.4	10	<6.4			9					Activity [18]: 7.75; Activity [19]: 13.5
CCCCCCCCO[C@H]1C[C@@H](O)[C@H](O)[C@@H](CO)O1	<6.4	<6.4	12		11		> 500	14	<6.4	<6.4	<6.4	<6.4	<6.4		> 500	<6.4			>500	31.3 (≈ 113 µM)	
